Test results taken from ChEMBL document CHEMBL3272300, “Mapping the dopamine receptor. 1. Features derived from modifications in ring E of the neuroleptic butaclamol” (J Med Chem, 1979).
The source made the active and inactive calls. The calls are words filed in the database; no cut-off is given here.

Key:
Rattus norvegicus [1] = assay: Induction of catalepsy in Sprague-Dawley rat at 5 mg/kg, ip measured after 1 to 24 hrs; format: organism-based; set-up: dose 5 mg/kg, route intraperitoneal; conditions: in vivo
In short: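 Rats (160–180 g), six per group, dosed ip at 5 mg/kg. Catalepsy scored at 1, 2, 4, 6 and 24 h by Wirth stages III and IV; highest mean cataleptic score given as percent of maximum attainable score.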

Mus musculus = assay: Inhibition of isolation-induced fighting behaviour in ip dosed Swiss albino mouse measured after 30 mins to 3 hrs; format: functional
In short: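 Albino mice (14–16 g) isolated 4–5 weeks; pairs showing maximal fighting in a morning control session were dosed ip and retested at 30 min and 3 h in 5-min observations. All-or-none: effective if no fighting episode; ED50 = dose abolishing fighting in 50% of pairs, by Litchfield–Wilcoxon.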

Rattus norvegicus [2] = assay: Behavioral effect in ip dosed Sprague-Dawley rat assessed as inhibition of d-amphetamine-induced stereotyped behaviour compound administered 15 mins post challenge measured every 15 mins for 4 hrs post challenge; format: functional; conditions: read-out: MED
In short: (§1)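 Rats (160–180 g), groups of four or more, given d-amphetamine 10 mg/kg ip, then graded ip doses of test agent or vehicle 15 min later; highest dose 20 mg/kg. Behaviour scored 0 (normal), 1 (excited), 2 (stereotyped) every 15 min for 4 h after amphetamine. MED = lowest dose antagonizing all amphetamine behavioural effects over the 4-h period.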

Rattus norvegicus [3] = assay: Behavioral effect in Sprague-Dawley rat assessed as inhibition of d-amphetamine-induced stereotyped behaviour at 20 mg/kg, ip administered 15 mins post challenge measured every 15 mins for 4 hrs post challenge; format: functional, organism-based; set-up: dose 20 mg/kg; in short: as §1
Rattus norvegicus [4] = assay: Inhibition of epinephrine-induced mortality in ip dosed Sprague-Dawley rat compound administered 1 hr prior challenge measured over 24 hrs; format: functional
In short: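 Groups of six or more rats (220–225 g) given graded ip doses; 1 h later epinephrine bitartrate 0.25 mg/kg iv, a dose lethal to untreated rats. Deaths recorded over 24 h. Protective ED50 (dose protecting 50% of rats from lethality) calculated by Litchfield–Wilcoxon method.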

Rattus norvegicus [5] = assay: Behavioral effect in ip dosed Sprague-Dawley rat assessed as reduction in conditioned avoidance response compound administered 30 mins prior testing; format: functional
In short: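 Morpurgo discrimination box: trained rats (250–400 g) must leave start chamber for lighted exit within 10 s or get shock. Two-trial control session before dosing; graded ip doses to groups of six or more; ten trials run 30 min post-injection. Avoidance failures expressed as percent of trials; ED50 = dose giving 50% failure.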

Row | Structure (SMILES) | Activity (Rattus norvegicus [1]) | ED50 (Mus musculus) | minimal effective dose (Rattus norvegicus [2]) | Activity (Rattus norvegicus [3]) | ED50 (Rattus norvegicus [4]) | ED50 (Rattus norvegicus [5])
1 | CC(C)(C)C1CCN2C[C@H]3c4ccccc4CCc4cccc(c43)[C@@H]2C1 (some centres not stated) | 93% | 2.1 mg/kg | 0.62 mg/kg | inactive | 19 mg/kg | 0.8 mg/kg
2 | c1ccc2c(c1)CCc1cccc3c1[C@H]2CN1CCCC[C@@H]31 |  |  |  | inactive |  | 
3 | CC(C)(C)C1CCN2C[C@H]3c4ccccc4CCc4cccc(c43)[C@H]2C1 (relative stereo) |  |  |  | inactive |  | 
4 | CC(C)(C)[C@@]1(O)CC[C@@H]2c3cccc4c3[C@@H](CN2C1)c1ccccc1CC4 (relative stereo) |  |  |  | inactive |  | 
5 | CC(C)(C)[C@]1(O)CC[C@H]2c3cccc4c3[C@@H](CN2C1)c1ccccc1CC4 (relative stereo) |  |  |  | inactive |  | 
6 | O[C@H]1CCN2C[C@H]3c4ccccc4CCc4cccc(c43)[C@@H]2C1 (relative stereo) |  |  |  | inactive |  | 
7 | c1ccc2c(c1)CCc1cccc3c1[C@H]2CN1CCC2(C[C@@H]31)OCCO2 (relative stereo) |  |  |  | inactive |  | 
8 | CC(C)(C)[C@]1(O)CCN2C[C@H]3c4ccccc4CCc4cccc(c43)[C@@H]2C1 [BUTACLAMOL] | 60% | 1.9 mg/kg | 0.62 mg/kg |  | 15 mg/kg | 0.64 mg/kg
